# This is a sample that favours compounds with a hit; in the whole collection about 3.5% have one here.
# FGF22 binding = shifts melting point of recombinant human FGF22 | Q9HCT0 | recombinant FGF22 thermal shift, SYPRO orange fluorescence; percent of sucrose octasulfate shift, DMSO zero | activity (Tm shift, normalised), % at 9.99 µM | actives 1.5% (n = 340,000);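 active = mean Tm shift, scaled 0 neutral to 100 positive control, at about 1.3% or above, every replicate too, limit read from the data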
# Target sequence (Q9HCT0 whole entry, looked up): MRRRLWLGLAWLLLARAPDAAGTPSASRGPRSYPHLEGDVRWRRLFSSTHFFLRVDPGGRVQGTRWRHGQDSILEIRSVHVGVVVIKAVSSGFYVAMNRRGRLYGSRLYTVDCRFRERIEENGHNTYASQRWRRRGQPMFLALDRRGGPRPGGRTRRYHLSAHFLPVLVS
# PGC1a acetyl inh = PGC1a acetylation modulation, inhibitor mode | U2OS PGC1a acetylation, AlphaScreen anti-acetyl-lysine; with virally co-expressed GCN5 acetyltransferase | actives 0.17% (n = 350,000) | inhibition, % at 15.6 µM;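 active = every replicate shows inhibition of at least 40%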;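 also: 0% = neutral control wells and 100% = positive control wells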
# Cneo AK release = causes C. neoformans cell lysis. adenylate kinase release luminescence, 4 h; normalised: neutral wells 0, clomiphene wells 100. lysis activity, % at 15 µM. actives 0.2% (n = 360,000). AID 651654;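 active = mean lysis activity across replicates of at least 80%, whatever share of replicates individually reach that level; inactive = mean lysis activity below 80%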
#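 Material: C. neoformans cells; Schedule: 4 h static compound exposure, 37 °C, read 1 h post-reagent; Measured by: adenylate kinase release luminescence; Read-out: signal increase indicating cell lysis; Controls: Clomiphene as positive lysis control.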
# ERAP1 HTS inh = ERAP1 (human) enzyme inhibition; inhibition, % at 10.7 µM; Q9NZ08; actives 0.15% (n = 340,000); recombinant ERAP1, Leu-AMC fluorescence, 60 min;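 active = mean replicate inhibition of at least 30%, or all replicates individually reaching that 30% level; inactive = mean below 30% and not every replicate reaching it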;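 also: 0% = neutral control wells and 100% = L-leucinethiol positive control wells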
# Ecoli rRNA inh = selective bacterial rRNA inhibition in E. coli; actives 1.6% (n = 350,000); E. coli WT GFP vs humanized-ribosome RFP mutants, fluorescence, 24 h; hits give low values; DMSO median 0, no signal -100; GFP signal change (wild-type ribosome), % (no concentration beside the values);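 active = significant combined selectivity score with lowered wild-type GFP, culture density cut under 30%, mutant RFP and density less affected; inactive = any of these conditions unmet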
# HIV Env fusion = HIV envelope-mediated fusion inhibition; HeLa-JRFL Env/CEM21 cell fusion, luciferase; inhibition, % at 12.3 µM; actives 1.1% (n = 360,000);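 active = mean replicate inhibition score of at least 50 and every replicate individually at or above 50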;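 also: 0% = plate neutral controls and 100% = maraviroc near 300 nM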
# Starred values were filed as active, the others as inactive; / = not tested or not shown; ! = not active in a repeat; [ ] = dose if it differs, or a comment.
SMILES,FGF22 binding,PGC1a acetyl inh,Cneo AK release,ERAP1 HTS inh,Ecoli rRNA inh,HIV Env fusion
O=C(CSc1ncnc2ccccc12)Nc1cccc(S(=O)(=O)N2CCCC2)c1,43*,9,4,0,5,16
CCN(C[C@H]1N[C@@](CC)(C(=O)OC)[C@H]2C(=O)N(Cc3ccccc3)C(=O)[C@@H]12)C(=O)Nc1ccc(C)cc1,0,/,3,/,13,56*
O=C(OCC(=O)N1CCc2ccccc2C1)c1ccc(Cl)c([N+](=O)[O-])c1,0,-4,0,-3,-7,/
O=C(O)CCc1nn2c3ccccc3n(CC(=O)c3ccccc3)c2nc1=O,/,19,/,/,/,-9
NNC(=O)CSCc1nc(-c2ccc(Cl)cc2)cs1,0,4,-1,2,-27*,-13
Cc1ccc(S(=O)(=O)N2CCCCC2)cc1NC(=O)C1CC(=O)N(Cc2ccccc2)C1 (stereo unspecified),/,7,1,/,/,/
O=C(NNS(=O)(=O)c1ccc(Cl)cc1)c1cc(-c2ccccc2)nc2ccccc12,0,-4,5,-2,-31*,/
CC(C(=O)Nc1ccccc1C(=O)O)n1c(C(F)(F)F)nc2ccccc21 (stereo unspecified),43*,/,/,-6,-1,-12
O=C(/C=C/c1ccc([N+](=O)[O-])cc1)NC1CC2CCC1C2 (stereo unspecified),0,/,/,3,-28*,-6
Cc1ccc(OCC(=O)NNC(=O)C2CCN(c3ncnc4sc(C)c(C)c34)CC2)cc1,0,/,/,-1,-17,6
Cc1ccccc1CN1N=C(/C=C/c2ccccc2)CCC1=O,45*,9,-17,-3,-31,-4
C=C1c2cccc(O)c2C(=O)C2C(=O)[C@]3(O)C(=O)C(C(N)=O)C(=O)[C@@H](N(C)C)[C@@H]3[C@@H](O)[C@H]12 (stereo partly specified),0,2,2,7,/,60*
Cc1ccc(S(=O)(=O)ON=C2CCN(S(=O)(=O)c3ccccc3)CC2)cc1,/,-6,1,/,/,-5
Cc1cc(C(=O)Nc2cccc3c2O[C@H](CN(C)S(=O)(=O)c2ccc(Cl)cc2)[C@@H](C)CN([C@@H](C)CO)C3=O)n(C)n1,0,4,-3,0,1,2[16.7 µM]
O=C(O)CCC1C(=O)NC(=O)CC1c1ccccc1 (stereo unspecified),0,-6,-1,1,15,-1
COc1ccc(NCC(=O)Nc2ccc(Cl)cc2C)c(OC)c1,0,5,-8,1,-19*,/
COc1cccc(Cn2cnc(-c3ccccc3OC)c2-c2cc(C)cc(C)c2)c1,-1,/,/,-3,-48,-20
Cc1noc(C)c1S(=O)(=O)N(C)C[C@@H]1OCCCC[C@@H](C)Oc2ccc(NC(=O)Nc3ccc(C(F)(F)F)cc3)cc2C(=O)N([C@H](C)CO)C[C@H]1C,0,3,5,-1,-5,83*[16.7 µM]
C[C@H](CO)N1C[C@H](C)[C@H](CN(C)C(=O)Nc2ccc3c(c2)OCO3)Oc2ncc(C#CC(C)(C)O)cc2C1=O,0,14,113*,1,6,2[16.7 µM]
Cc1oc(-c2cccc(Cl)c2)nc1CS(=O)(=O)CC(=O)NC1CC1,0,-13,2,0,1,6
C[C@@H]1CCCCO[C@H](CN(C)Cc2ccc(C(F)(F)F)cc2)[C@H](C)CN([C@@H](C)CO)C(=O)c2cc(NC(=O)Nc3ccc(F)cc3)ccc2O1,1,1,43,0,-3,44[16.7 µM]
O=C1CC(c2ccccc2)Cc2nc(N3CCc4ccccc4C3)ncc21 (stereo unspecified),/,/,/,/,/,5
COc1cccc(-n2c(=O)c3ccccc3n3c(=S)[nH]nc23)c1,0,/,-1,-1,7,-5
O=C(NC1CCCc2c1cnn2-c1ccc(F)cc1F)c1ccccc1N1CCOCC1 (stereo unspecified),/,3,1,1,-29*,-148
COc1ccccc1NC(=O)CNC(c1ccccc1)c1ccccc1,0,/,-1,-3,-8,22
SMILES,FGF22 binding,PGC1a acetyl inh,Cneo AK release,ERAP1 HTS inh,Ecoli rRNA inh,HIV Env fusion
Cn1nc(SCc2ccccc2)c(=O)n(C(c2ccccc2)c2ccccc2)c1=O,0,/,/,2,7,16
COc1ccc(S(=O)(=O)Nc2ccc3c(c2)CC(=O)N([C@H](C)CO)C[C@H](C)[C@H](CN(C)S(=O)(=O)c2ccc(C)cc2)O3)cc1,-1,-2,-8,2,2,99*[16.7 µM]
CCN1/C(=C2\C(=O)N(C)C(=S)N2C)C=Cc2ccccc21,43*,/,/,7,/,-281
C[C@@H]1CN([C@H](C)CO)C(=O)c2cc(NS(=O)(=O)c3ccc(Cl)cc3)ccc2O[C@@H](C)CCCCO[C@@H]1CN(C)Cc1ccc2c(c1)OCO2,/,5,-16,4,5,68*![16.7 µM]
COc1ccc(NC(=O)C(c2ccccc2)c2ccccc2)cn1,43*,/,/,-1,-13,-20
Cc1cc(C)cc(C(=O)N2CC(=O)Nc3ccccc32)c1,/,-13,/,/,/,/
C[C@@H]1CN([C@@H](C)CO)C(=O)c2cccc(NS(C)(=O)=O)c2O[C@@H]1CN(C)Cc1ccc(Cl)c(Cl)c1,0,-6,5,-2,-5,-1[16.7 µM]
CCCC#Cc1ccc2c(c1)O[C@@H](CN(C)C(C)=O)[C@@H](C)CN([C@H](C)CO)S2(=O)=O,-1,-2,-1,0,-6,-5[16.7 µM]
N#Cc1cc2c(nc1SCc1ccc(Cl)cc1)CCCC2,0,2,-1,0,-10,/
O=C1C(=Cc2ccccc2O)SC(=S)N1CCCN1CCOCC1,0,-1,-2,7,8,85*
COc1ccc(N2CS(=O)CC2=O)cc1 (stereo unspecified),43*,/,1,0,7,0
CO[C@@H](CN(C)S(=O)(=O)c1ccccc1)[C@H](C)CN(C(=O)Nc1ccccc1F)[C@@H](C)CO,0,1,-4,0,-2,/
CC(=O)Nc1ccc(-c2csc(NC(=O)CCCc3cccs3)n2)cc1,2.1*,0,-3,0,-30,-69
COc1ccc(-c2nnc(NC(=O)c3ccccc3C)o2)cc1,0,-10,-2,5,-40,17
CCC(C)C(=O)Nc1nnc(SCC(=O)Nc2ccccc2F)s1 (stereo unspecified),44*,/,/,4,1,13
COc1cc(NC(=O)CSc2nncn2C)c(C)cc1[N+](=O)[O-],43*,/,0,-3,/,-19
Cc1ccc(S(=O)(=O)NC2c3cccc4cccc(c34)C2Sc2nc(C)cc(C)n2)cc1 (stereo unspecified),/,-12,-2,/,/,98*
CCOc1ccccc1NC(=O)NC1CCCc2ccccc21 (stereo unspecified),0,-6,0,5,3,59*
O=C(CCc1nnc(CCCCc2ccccc2)o1)NCCn1cccn1,43*,/,/,-4,-3,-13
Cc1ccccc1NC1=C/C(=N\S(=O)(=O)c2cccs2)c2ccccc2C1=O,/,88*,0,/,/,121*
Cc1ccc(S(=O)(=O)N(C)C[C@H]2Oc3ccc(NC(=O)Nc4cccc5ccccc45)cc3CC(=O)N([C@@H](C)CO)C[C@@H]2C)cc1,0,6,-1,0,-2,28[16.7 µM]
O=C(COC(=O)c1ccccn1)Nc1ccccc1OC(F)F,43*,-3,/,2,6,9

# Source: PubChem (Broad Institute)
